Compound activity: PubChem, several laboratories
AHR act: AHR activators, primary screen, cell-based, luminescence, luciferase reporter, human; Aryl hydrocarbon receptor (Homo sapiens), P35869; AHR-responsive luciferase reporter cells; activation, % at 5 µM; 320,000 tested, 2.5% active; AID 2796, 2010; in the data active = activation above about 47%;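 note: 0% = vehicle wells and 100% = reference agonist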
PolyA inh: polyadenylation inhibitors in yeast reporter cells, primary screen, luminescence, S. cerevisiae | S. cerevisiae SKY197-pL101 polyadenylation reporter, beta-gal luminescence; efflux-impaired pdr1/pdr3 knockout yeast; score 100 = 6 SD above DMSO | activity score, % at 12 µM | 300,000 tested, 0.02% active;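 active = lowest replicate activity score at least 50, where 100 means six control SD above control mean; inconclusive = lowest score under 50 but half or more replicates reach 50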;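 note: yeast exposed to compound for 9 h at 30 °C; higher score means more reporter readthrough which indicates perturbed polyadenylation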
HSF1 inhib: HSF1 inhibitors in luciferase reporter cells, primary screen, cell-based, NIH3T3, luminescence | NIH3T3-HGL HSE-luciferase, MG132-induced, luminescence 8 h; hits give low values | activity change, negative = inhibition, % at 7.5 µM (by protocol) | 300,000 tested, 0.77% active;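 active = more than half of replicate wells show activity change below -50%, luminescence cut by over half; inconclusive = some wells, but at most half, below -50%; inactive = no replicate well below -50%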;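 note: luciferase reports HSF-1 transcriptional activity via heat shock element; 0% = median of DMSO wells and -100% = zero luminescence signal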
Hsp70 activator: Hsp70 transcriptional activators, primary screen, cell-based, HeLa, Hsp70 promoter luciferase, luminescence, 10 µM | HeLa Hsp70 promoter luciferase reporter; scaled: vehicle 0, proteasome-inhibitor control 100% | activation, % at 10 µM | 200,000 tested, 0.04% active;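 active = activation above the mean across all tested compounds plus 3 SD, cutoff set per campaign, cut at about 5.5% in these data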;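 note: 100% = MG132 at 30 µM as the positive control and 0% = DMSO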
PERK inhibitor: block of dimerizer-induced PERK translation repression, primary screen, PERK inhibitor project, CHO PERK-DD cells, SEAP luminescence, HTS; Eukaryotic translation initiation factor 2-alpha kinase 3 (Homo sapiens), Q9NZJ5; CHO PERK-DD fusion, SEAP luminescence translation reporter; inhibition, % at 5.6 µM; 220,000 tested, 0.17% active; AID 1416, 2008;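 active = inhibition above the mean inhibition of all tested compounds plus 3 SD, set separately per screening campaign, cut at about 2.9% in these data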;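 note: PERK kinase domain activated by AP20187 dimerizer at 100 nM; 0% = DMSO with dimerizer and 100% = rapamycin at 8.4 µM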
STAT3 act: IL-6 driven STAT3 reporter potentiators, primary screen, U3A cells, luciferase, luminescence, MLSCN library; IL-6 STAT3-luciferase reporter; 100% = signal with IL-6 EC80 alone; activation (% of control), % at 5.6 µM; 190,000 tested, 0.91% active;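 active = activation above the screen-wide mean of compound activation plus 3 SD, cut at about 130% in these data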;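 note: 0% = background luminescence of wells with medium and substrate only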
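Material: STAT3-luciferase reporter U3A cells. Controls: IL-6-treated wells, 100% activation. Read-out: % activation versus median of IL-6-stimulated wells. Probe or stimulus: IL-6 stimulus at 33 ng/mL final. Timing: compound 1 h, then IL-6 6 h at 37 °C. Signal: reporter luminescence signal.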
* = called active by the depositor; ? = inconclusive; nt = no result given. The list is not random: actives were taken first. Their share in the collection is about 3.6%.

SMILES	AHR act	PolyA inh	HSF1 inhib	Hsp70 activator	PERK inhibitor	STAT3 act
O=Cc1ccc(OC(=O)CCCCC(=O)Oc2ccc(C=O)cc2)cc1	8	-5	2	nt	nt	nt
Cc1ccc(N2C(=O)c3ccccc3C2C(=O)c2ccc(O)cc2O)cc1 (stereo unspecified)	59*	1	1	0	1	96
Nc1cccc2c1C(=O)N(CCOc1ccccc1F)C2=O	77*	-5	70	nt	nt	nt
N#C/C(=C(/O)COC(=O)c1ccc(C#N)cc1)c1nc2ccccc2s1	122*	11	-7	0	0	100
COc1ccc(CNC(=O)c2ccc(Cn3cc(Br)cn3)o2)cc1	9	2	-2	nt	nt	nt
O=C(N/C(=C\c1ccc(Br)cc1)c1nc2ccccc2[nH]1)c1ccco1	75*	1	0	0	-1	102
O=C(NC(=S)Nc1cc(-c2nc3ccccc3[nH]2)ccc1Cl)c1ccc2c(c1)OCO2	84*	-11	-23	0	0	113
COC(=O)c1ccc2nc(Nc3nc4ccc(F)cc4s3)sc2c1	-2	8	-89*	-1	1	24
Cc1cc(NC(=S)NC(=O)CC(C)C)ccc1Br	64*	-3	7	0	0	103
CC(=O)c1cccc(NC(=S)N2CCN(CCN3C(=O)c4cccc5cccc(c45)C3=O)CC2)c1	1	5	20	0	1	80
COc1ccc(OC)c(NC(=O)CSc2nc3n[nH]c(C)c3c(=N)n2-c2cccc(Cl)c2C)c1	12	9	5	nt	nt	nt
Cc1nc2ccccc2nc1OCc1ccc([N+](=O)[O-])cc1	-4	-18	5	0	2	98
COc1cccc(N=c2oc3ccc(OC)cc3cc2-c2nc3ccccc3[nH]2)c1	53*	-20	28	0	-2	151*
CC(=O)n1c2ccccc2c2nc3ccccc3nc21	40	1	2	nt	nt	nt
CCOC(=O)/C=C(C)\C=C\c1c[nH]c2ccccc12	53*	-8	-3	nt	-2	nt
COc1ccc(C(=O)NC(C)c2ccc(-n3ccnc3)cc2)c(OC)c1 (stereo unspecified)	54*	4	2	nt	nt	nt
CCOC(=O)C(CC)/C(C)=N\NC(=O)c1ccccc1O (stereo unspecified)	56*	9	-8	0	0	105
Cc1ccc(CNS(=O)(=O)c2cn(C)c(=O)n(C)c2=O)cc1	0	3	-3	nt	nt	nt
Cc1cc([N+](=O)[O-])ccc1NC(=O)CCC(=O)N1CCCCC1	-4	15	-77*	nt	nt	nt
O=C(CCc1nnc2ccc(N3CCCC3)nn12)Nc1cc(F)ccc1F	-4	19	0	nt	nt	nt
CCc1nnc(NC(=O)C2Cc3ccccc3CN2S(=O)(=O)CC)s1 (stereo unspecified)	2	7	-3	0	0	90
O=C(CP(=O)(c1ccccc1)c1ccccc1)Nc1nc2ccc(Cl)cc2s1	5	13	-1	nt	-2	nt
O=C(O)C(C(O)c1ccc([N+](=O)[O-])cc1)[n+]1ccccc1 (stereo unspecified)	3	-14	3	nt	nt	nt
CCOC(=O)c1[nH]c2cc3c(cc2c1NC(=O)CN1CCC2(CC1)OCCO2)OCO3	62*	-11	-9	0	-1	99
CN1C(=O)c2ccc(C(=O)Nc3ccccc3O)cc2C1=O	56*	-7	28	nt	nt	nt
SMILES	AHR act	PolyA inh	HSF1 inhib	Hsp70 activator	PERK inhibitor	STAT3 act
Cc1cc(C(=O)N/N=C\c2cc(C(C)(C)C)ccc2O)n[nH]1	53*	8	-3	nt	nt	nt
CS/C(N)=N/N=C/c1cc(C)ccc1O	4	-9	86	nt	1	nt
COc1cccc(-c2c(C(=O)N/N=C/c3ccco3)nnn2-c2nonc2N)c1	3	5	-7	nt	nt	nt
CCN=C1S/C(=C\c2cn(CC(=O)NCc3ccco3)c3ccccc23)C(=O)N1CC	3	1	-2	nt	nt	nt
C1=C(c2ccccc2)CCN(c2ncnc3nc[nH]c23)C1	8	8	-75*	0	1	92
COCCNc1nnc(SCC(=O)NNC(=O)c2ccccc2)s1	2	17	-4	0	0	107
CC1CN(S(=O)(=O)c2cccc(C(=O)OCC(=O)N3CCCCCC3)c2)CC(C)O1 (stereo unspecified)	1	nt	nt	nt	nt	nt
Cc1ccccc1-n1c(SCc2cc(=O)n3ccccc3n2)nc2[nH]ncc2c1=O	2	-1	0	0	-1	101
Cc1cc(C(=O)N/N=C/c2cc(Br)ccc2OC(=O)c2ccc(Br)cc2)n[nH]1	50*	-7	10	0	1	98
O=C(NC(=S)Nc1ccc(F)cc1)c1ccc2c(c1)OCCO2	14	17	-68*	0	1	84
COc1ccc(C2=NNC(c3cc(Cl)cc4c3OCOC4)C2)c(O)c1 (stereo unspecified)	4	-4	14	1	0	87
C=CCSc1nc(N)c(C(=O)Nc2ccccc2OC)cc1C(=O)Nc1ccccc1	75*	-13	-6	0	0	106
Cc1ccc2ncnc(Nc3ccccc3)c2c1	37	0	1	0	0	101
Cc1nc2ccc(NS(=O)(=O)c3ccc(F)c(C)c3)cc2[nH]1	0	13	2	nt	nt	nt
C=CCn1c(C)cc(C(=O)CSc2n[nH]c(N)n2)c1C	50*	-5	19	0	0	105
O=C(NNc1nc(=O)c2cccnc2s1)c1ccccc1O	49*	23	-3	0	0	91
CC(C)CN(C(=O)COC(=O)COc1ccc2c(c1)CCC2)c1c(N)n(Cc2ccccc2)c(=O)[nH]c1=O	-2	0	-1	nt	nt	nt
O=C(Nc1ccc(Cl)cc1)C1=Cc2ccccc2OC1	72*	-7	32	0	0	95
CCOc1ccccc1C(=O)NCC(=O)NCC(C)(C)N1CCOCC1	0	nt	nt	nt	nt	nt
COc1ccc(/C=N/n2c(=O)[nH]c3c([nH]c4ccc(Br)cc43)c2=O)cc1CN1CCOCC1	56*	-7	-2	0	-1	101
C[C@H]1COC(=O)[C@@H](Cc2ccc(F)cc2)C/C=C\C[C@@H](CC(=O)N[C@@H](CO)Cc2ccccc2)C(=O)N1	0	nt	nt	nt	nt	nt
COc1ccc(/C(C)=N/Nc2cccc(C(=O)O)c2)cc1OC	1	-11	-5	0	0	112
O=C(Nc1ccc(/C=C/c2nc3ccccc3o2)cc1)c1c(F)cccc1F	49*	10	17	0	-1	87
CCOc1ccccc1NC(=O)Nc1ccccn1	54*	1	-16	nt	0	nt
CC(=O)c1sc(Nc2nc3ccc(F)cc3s2)nc1C	65*	-8	55	0	-2	106
Cc1ccc(N2CC(C(=O)N3CCCCC3)CC2=O)cc1C (stereo unspecified)	7	-4	1	nt	nt	nt
O=C(Nc1ccc2c(c1)OCO2)c1cccc(Cl)c1	49*	18	24	0	1	98
CC(=O)c1sc(NC(=O)CSC(C)C(=O)Nc2cc(C)on2)nc1-c1ccccc1 (stereo unspecified)	2	-9	-4	nt	nt	nt
Cc1[nH]c2ccccc2c1C1C(c2ccccc2)=NN=C(C(C)C)N1O (stereo unspecified)	26	-14	0	0	-1	112
